From ChEMBL document CHEMBL2380272, “Biological evaluation of bisbenzaldehydes against four Mycobacterium species” (Eur J Med Chem, 2013)
Values after ≈ are worked out from the molar mass of the structure shown.

What was measured:
[1] = Toxicity in recombinant Salmonella typhimurium TA104 expressing luxabcd genes under transcriptional control of constitutive pr1 promoter assessed as concentration required to reduce cell viability measured every 5 mins for 4 hrs by vitotox assay in presence of S9 fraction; assay type: organism-based; conditions: salmonella enterica subsp. enterica serovar typhimurium; read-out: Activity
Method in brief: (§1)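 Cytox strain TA104 pr1 (constitutive promoter driving lux), run alongside the genox strain. Grown in poor LB at 36 °C for 16 h, diluted 125-fold and shaken 1 h, then diluted 10-fold, with or without aroclor-rat S9. Luminescence read at 30 °C every 5 min over 4 h; a drop in light signal indicates reduced viability. Top concentration 10 µM.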

[2] = system: Mycobacterium tuberculosis; assay: Antimycobacterial activity against Mycobacterium tuberculosis H37Rv ATCC 27294 assessed as growth inhibition after 6 days by luciferase reporter gene assay; assay type: functional; conditions: H37Rv ATCC 27294, 144 h
Method in brief: (§2)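 Mycobacteria carrying the pSMT1 luciferase reporter plasmid. Compounds came from 10 mM DMSO stocks and were serially diluted in 7H9 + 10% FCS. Thawed bacteria were filtered, recovered 1 h at 37 °C, then added at 50 000 RLU/mL. After 6 days of culture, light was read for 10 s after adding 1% n-decanal. Triplicates were run, and MIC50 was the concentration giving 50% growth inhibition.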

[3] = system: Mycobacterium tuberculosis; assay: Antimycobacterial activity against Mycobacterium tuberculosis H37Rv infected in mouse J774.A1 cells at 1 MOI assessed as intracellular bacterial growth inhibition at 1 uM after 1 hr by luciferase reporter gene assay relative to control; assay type: functional; conditions: J774.A1, 1 h, read-out: GI
[4] = Selectivity index, ratio of NI50 for human HepG2/C3A cells to MIC50 for Mycobacterium tuberculosis H37Rv ATCC 27294; assay type: functional
[5] = Genotoxicity in human HepG2/C3A cells assessed as DNA fragmentation at 1 uM after 24 hrs by alkaline comet assay (reference value: 6.65%); assay type: toxicity, cell-based
Method in brief: (§3)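 Alkaline comet assay. C3A cells, 40,000/well, recovered overnight, then exposed 24 h at 37 °C, 5% CO2 to 0.1–10 µM final, diluted in DMEM + 10% FCS from 1 mM DMSO stock. Cells embedded in low-melting agarose, lysed 1 h, denatured 40 min at pH > 13, electrophoresed 20 min at 300 mA, about 17 °C. Gel red stain, % tail DNA scored by fluorescence microscopy. EMS 0.5 and 0.75 mM as positive control. Mann–Whitney U test.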

[6] = Cytotoxicity against human HepG2/C3A cells assessed as cell viability at 60 uM after 24 hrs by neutral red uptake assay relative to control; assay type: cell-based; conditions: read-out: Activity
Method in brief: (§4)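 C3A cells grown in DMEM + 10% FCS, 40 000 cells/well, recovered overnight at 37 °C, 5% CO2. Exposed 24 h to serial dilutions in DMEM + 10% FCS from 18 mM DMSO stocks, DMSO limited to 1%. Neutral red added for 3 h, cells washed, dye extracted with ethanol/acetic acid (50%/1%), OD read at 540 nm with 620 nm reference. Viability expressed as % of untreated cells.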

[7] = Cytotoxicity against human HepG2/C3A cells assessed as cell viability at 120 uM after 24 hrs by neutral red uptake assay relative to control; assay type: cell-based; conditions: read-out: Activity; method in brief: as §4
[8] = system: Mycobacterium tuberculosis; assay: Antimycobacterial activity against Mycobacterium tuberculosis H37Rv infected in mouse J774.A1 cells at 1 MOI assessed as intracellular bacterial growth inhibition at 0.1 uM after 1 hr by luciferase reporter gene assay relative to control; assay type: functional; conditions: J774.A1, 1 h, read-out: GI
[9] = Potency index, ratio of MIC50 for Mycobacterium avium subsp. avium ATCC 15769 to MIC50 for Mycobacterium bovis AN5; assay type: functional
[10] = Cytotoxicity against human HepG2/C3A cells assessed as cell viability at 180 uM after 24 hrs by neutral red uptake assay relative to control; assay type: cell-based; conditions: read-out: Activity; method in brief: as §4
[11] = Genotoxicity in human HepG2/C3A cells assessed as DNA fragmentation at 10 uM after 24 hrs by alkaline comet assay (reference value: 6.65%); assay type: toxicity, cell-based; method in brief: as §3
[12] = system: Mycobacterium tuberculosis; assay: Antimycobacterial activity against Mycobacterium tuberculosis H37Rv ATCC 27294 assessed as growth inhibition at 1 uM after 6 days by luciferase reporter gene assay relative to control; assay type: functional; conditions: H37Rv ATCC 27294, 144 h, read-out: GI
Method in brief: (§5)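 Luminescent M. tb H37Rv (hsp60-driven luciferase) in 7H9 + 10% FCS was seeded at 50 000 RLU/mL. Compounds were tested at 10, 1 and 0.1 µM from 10 mM DMSO stocks. After 6 days, luminescence was read with 1% n-decanal. Growth inhibition (%) was expressed against untreated culture, with triplicates.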

Salmonella typhimurium [13] = assay: Genotoxicity in recombinant Salmonella typhimurium TA104 expressing Vibrio fisheri luxabcd genes under transcriptional control of recN2-4 promoter assessed as concentration required to cause DNA damage measured every 5 mins for 4 hrs by vitotox assay in absence of S9 fraction; assay type: toxicity, organism-based; conditions: salmonella enterica subsp. enterica serovar typhimurium
Method in brief: (§6)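 VITOTOX genox strain TA104 recN2-4 (recN promoter driving lux). Grown 16 h at 36 °C in poor LB, diluted 125-fold and shaken 1 h, then diluted 10-fold; rat aroclor S9 added for +S9 runs. Incubated at 30 °C with light read every 5 min for 4 h. Signal/noise = exposed over unexposed light. Highest concentration tested 10 µM.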

[14] = Antimycobacterial activity against Mycobacterium avium subsp. avium ATCC 15769 assessed as growth inhibition after 6 days by luciferase reporter gene assay; assay type: functional; conditions: ATCC 15769, 144 h; method in brief: as §2
[15] = Potency index, ratio of MIC50 for Mycobacterium avium subsp. paratuberculosis ATCC 19698 to MIC50 for Mycobacterium bovis AN5; assay type: functional
[16] = system: Mycobacterium tuberculosis; assay: Antimycobacterial activity against Mycobacterium tuberculosis H37Rv infected in mouse J774.A1 cells at 1 MOI assessed as intracellular bacterial growth inhibition at 10 uM after 1 hr by luciferase reporter gene assay relative to control; assay type: functional; conditions: J774.A1, 1 h, read-out: GI
[17] = system: Mycobacterium avium subsp. paratuberculosis; assay: Antimycobacterial activity against Mycobacterium avium subsp. paratuberculosis ATCC 19698 assessed as growth inhibition after 6 days by luciferase reporter gene assay; assay type: functional; conditions: ATCC 19698, 144 h; method in brief: as §2
[18] = Genotoxicity in human HepG2/C3A cells assessed as DNA fragmentation at 0.3 uM after 24 hrs by alkaline comet assay (reference value: 6.65%); assay type: toxicity, cell-based; method in brief: as §3
Mycobacterium ulcerans = assay: Antimycobacterial activity against Mycobacterium ulcerans 1615 assessed as growth inhibition after 6 days by luciferase reporter gene assay; assay type: functional; conditions: Mycobacterium ulcerans, 1615, 144 h
Method in brief: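 M. ulcerans 1615 carrying pSMT1 luciferase reporter plasmid, stock grown as surface pellicle on Sauton medium, cultured at 32 °C. Serial compound dilutions in 7H9 + 10% FCS from 10 mM DMSO stocks, tested in triplicate. Filtered bacteria added at 50 000 RLU/mL. After 6 days, wells collected and washed with PBS, 1% n-decanal in ethanol added, light read over 10 s. MIC50 = concentration giving 50% inhibition versus untreated.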

Salmonella typhimurium [19] = assay: Toxicity in recombinant Salmonella typhimurium TA104 expressing luxabcd genes under transcriptional control of constitutive pr1 promoter assessed as concentration required to reduce cell viability measured every 5 mins for 4 hrs by vitotox assay in absence of S9 fraction; assay type: organism-based; conditions: salmonella enterica subsp. enterica serovar typhimurium; method in brief: as §1
[20] = Genotoxicity in human HepG2/C3A cells assessed as DNA fragmentation at 0.1 uM after 24 hrs by alkaline comet assay (reference value: 6.65%); assay type: toxicity, cell-based; method in brief: as §3
[21] = system: Mycobacterium tuberculosis; assay: Antimycobacterial activity against Mycobacterium tuberculosis H37Rv ATCC 27294 assessed as growth inhibition at 0.1 uM after 6 days by luciferase reporter gene assay relative to control; assay type: functional; conditions: H37Rv ATCC 27294, 144 h, read-out: GI; method in brief: as §5
Salmonella typhimurium [22] = assay: Genotoxicity in recombinant Salmonella typhimurium TA104 expressing Vibrio fisheri luxabcd genes under transcriptional control of recN2-4 promoter assessed as concentration required to cause DNA damage measured every 5 mins for 4 hrs by vitotox assay in presence of S9 fraction; assay type: toxicity, organism-based; conditions: salmonella enterica subsp. enterica serovar typhimurium, s9, 4 h; method in brief: as §6
[23] = system: Mycobacterium tuberculosis; assay: Antimycobacterial activity against Mycobacterium tuberculosis H37Rv ATCC 27294 assessed as growth inhibition at 10 uM after 6 days by luciferase reporter gene assay relative to control; assay type: functional; conditions: H37Rv ATCC 27294, 144 h, read-out: GI; method in brief: as §5
[24] = Genotoxicity in human HepG2/C3A cells assessed as DNA fragmentation at 3 uM after 24 hrs by alkaline comet assay (reference value: 6.65%); assay type: toxicity, cell-based; method in brief: as §3

With `O=Cc1ccc(OCCCCCCCCCCCCOc2ccc(C=O)cc2)cc1` the MCC at 4 h [1] was > 10 µM, the MIC50 [2] was 0.52 µM (≈ 0.213 µg/mL) and the percent inhibition of intracellular bacterial growth at 1 µM [3] was 53.1%. For the same molecule, the “Selectivity Index” value [4] was >346.2, the Activity [5] was 7.62% and the viability at 24 h, 60 µM [6] was 101%. For the same molecule, the viability at 24 h, 120 µM [7] was 89.9%, the intracellular bacterial growth inhibition at 0.1 µM [8] was 13.5% and the Ratio [9] was 5. It also gave a viability at 24 h, 180 µM [10] of 68.1%, an Activity [11] of 6.97% and an inhibition of growth at 1 µM [12] of 81%. The Activity (Salmonella typhimurium [13]) was > 10 µM, the MIC50 [14] was 5.01 µM (≈ 2.06 µg/mL) and the Ratio [15] was 5. The intracellular bacterial growth inhibition at 10 µM [16] was 74%, the MIC50 [17] was 4.75 µM (≈ 1.95 µg/mL) and the Activity [18] was 7.64%. The MIC50 (Mycobacterium ulcerans) was 8.21 µM (≈ 3.37 µg/mL), the Activity (Salmonella typhimurium [19]) was > 10 µM and the Activity [20] was 5.72%. The inhibition of growth at 0.1 µM [21] was 26%, the Activity (Salmonella typhimurium [22]) was > 10 µM and the inhibition of growth at 10 µM [23] was 100%. For the same molecule, the Activity [24] was 7.44%.
